Source: PubChem BioAssay
ASAP1 inh – ASAP1 ArfGAP inhibition; inhibition, % at 16.5 µM; hit rate 0.19% among 360,000; AID 624377; ASAP1-stimulated ARF1 GTP hydrolysis, GDP FP detection; Q9ULH1; in the data active = inhibition above about 25%;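 note: 0% = vehicle with enzyme and substrate and 100% = no enzyme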
Target sequence (Q9ULH1 325-724 limits assumed): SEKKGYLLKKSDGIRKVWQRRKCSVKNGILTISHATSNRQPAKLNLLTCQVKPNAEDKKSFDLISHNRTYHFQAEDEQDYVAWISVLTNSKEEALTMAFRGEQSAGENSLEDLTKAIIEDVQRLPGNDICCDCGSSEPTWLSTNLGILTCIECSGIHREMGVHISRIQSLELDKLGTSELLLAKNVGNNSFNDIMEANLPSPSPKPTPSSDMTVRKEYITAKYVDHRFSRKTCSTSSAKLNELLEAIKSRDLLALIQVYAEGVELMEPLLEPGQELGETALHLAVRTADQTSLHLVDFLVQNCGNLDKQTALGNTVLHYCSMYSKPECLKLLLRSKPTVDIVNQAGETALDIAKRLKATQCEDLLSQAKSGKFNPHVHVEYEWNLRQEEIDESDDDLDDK
ARFGAP1 inhibitor – inhibits rat ARF GTPase activating protein 1; hit rate 0.26% among 360,000; AID 651572; inhibition, % at 16.5 µM; Arfgap1-stimulated ARF1 GTP hydrolysis, GDP FP detection;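 active = inhibition above a per-plate limit, mean inhibition of low control wells plus 3 SD, cut at about 25% in these data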;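 note: 0% = DMSO wells with enzyme and 100% = wells lacking Arfgap1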
Target sequence (Q62848 1-136 limits assumed): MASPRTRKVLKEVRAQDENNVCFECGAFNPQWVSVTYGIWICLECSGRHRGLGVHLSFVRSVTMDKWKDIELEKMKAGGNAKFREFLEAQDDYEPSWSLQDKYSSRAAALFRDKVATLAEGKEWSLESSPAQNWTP
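material = rat Arfgap1 catalytic domain, aa 1-136 | also added = human ARF1(Δ1-17)-GTP substrate | compound dosing = one concentration, 16.5 µM, DMSO 1.26% | times = GTP hydrolysis reaction 2 h at 25 °C | measured by = FP, GDP Alexa 633 tracer displaced from anti-GDP antibody, 620/688 nm | evaluation = percent inhibition of Arfgap1-stimulated GTP hydrolysis | replication = single well per compound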
Casp6 inh – caspase-6 (human) enzyme inhibition; hit rate 0.53% among 350,000; purified caspase-6, Z-VEID-R110 cleavage fluorescence; P55212; AID 686996; inhibition, % at 12.5 µM;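 active = mean inhibition across replicates at least about 35%, with every replicate also reaching that limit, limit read from the data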;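 note: 0% = median of neutral control wells and 100% = no fluorescence left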
TDP2 inh – TDP2 (human) inhibition, absorbance primary screen; O95551; recombinant TDP2, T5PNP hydrolysis, p-nitrophenol absorbance 415 nm; inhibition, % at 12.8 µM; hit rate 0.34% among 370,000;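 active = inhibition above the mean of all tested compounds plus 3 SD, set per campaign, cut at about 25% in these data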;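 note: 0% = DMSO with enzyme and 100% = buffer with substrate but no TDP2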
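Material: recombinant human TDP2; quantity: TDP2 enzyme at 120 nM final; medium: Tris-HCl pH 7.5 with MgCl2; compound: single concentration, 12.8 µM nominal, with 1% DMSO; incubation: 2 h enzyme incubation at 37 °C; signal: epi absorbance; measure: percent inhibition; benchmarks: high control without enzyme, low control DMSO plus TDP2; repeats: singlicate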
LEDGF integ inh – blocks HIV-1 LEDGF/p75-dependent DNA integration; TR-FRET IN-LEDGF/p75 DNA integration, Eu/Cy5; AID 743269; inhibition, % at 3.7 µM; hit rate 0.64% among 370,000;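 active = inhibition above the screen-wide mean plus 3 SD, cut at about 13% in these data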;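 note: signal is the Cy5 over europium emission ratio at 671 and 618 nm; 0% = plate median of compound wells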
ARFGAP1 confirm – rat ARFGAP1 inhibition, confirmed | AID 651608 | hit rate 30% among 890 | ARFGAP1-stimulated ARF1 GTP hydrolysis, GDP tracer FP | shares compounds with ARFGAP1 inhibitor | inhibition, % at 16.5 µM;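 active = average inhibition over triplicates above the hit cutoff set in the earlier primary screen, cut at about 25% in these data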;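 note: 0% = Arfgap1 plus ARF1-GTP with DMSO and 100% = wells lacking Arfgap1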
An asterisk follows results filed as active; . = no result given; ! = repeats disagree. Sampled rows, rich in hits. Any-hit rate of the full collection: about 1.3%.

SMILES | ASAP1 inh | ARFGAP1 inhibitor | Casp6 inh | TDP2 inh | LEDGF integ inh | ARFGAP1 confirm
CCCc1ccc(Oc2cn[nH]c2-c2ccc(O)c(C)c2O)cc1 | 14 | 27* | . | -24 | -1 | 31*
COc1ccc(OC)c(S(=O)(=O)NCCc2cn3ccsc3n2)c1 | 6 | 3 | 2 | 4 | 1 | .
O=C(CO/N=C/c1ccccc1)Nc1c(F)c(F)c(F)c(F)c1F | 4 | 2 | 1 | -6 | 2 | .
O=C1NC(c2cccc3ccccc23)Nc2ccccc21 (stereo unspecified) | -13 | -3 | 0 | 3 | 7 | .
CCOC(=O)C1=C(O)/C(=C/c2ccc(OCC(=O)O)c(OCC)c2)SC1=Nc1ccc(C)cc1 | 1 | -5 | 14 | -10 | -3 | .
O=C(Nc1ccccc1N1CCCCC1)c1ccc(-c2ccc(Cl)cc2)o1 | 7 | 27* | . | -5 | 7 | -9
CCN(CC)c1ccc(/C=C2/C(=O)ON=C2C)cc1 | 1 | -2 | 1 | 10 | -1 | .
Cc1ccc(NC(=O)C(C)N=C2NS(=O)(=O)c3ccccc32)cc1F (stereo unspecified) | 20 | 38* | 1 | -4 | -1 | 4
Cc1ccc(/C=C2\C(=O)ON=C2c2ccccc2)o1 | 0 | -3 | 0 | 4 | 1 | .
Cc1ccc[n+](C(C)C(=O)c2ccc(Cl)cc2)c1 (stereo unspecified) | 6 | 45* | -8 | -4 | 0 | -2
O=C(N/N=C/c1c[nH]c2ccccc12)c1[nH]c2ccc(Br)cc2c1-c1ccccc1 | 1 | 30* | -2 | -9 | -4 | 17
O=c1/c(=C/c2ccco2)sc2n1CN(c1cccc(Br)c1)CN=2 | 4 | -3 | . | 1 | 11 | .
COCCCn1c(C)cc(C(=O)COC(=O)CCc2nc3ccccc3c(=O)[nH]2)c1C | -12 | -7 | 3 | 8 | 3 | .
COc1ccccc1N1CCN(C(=O)c2ccc3nc(-c4ccco4)c(-c4ccco4)nc3c2)CC1 | 1 | 1 | . | -6 | 2 | .
C=CCc1ccc(O)c(-c2ccc(O)c(CC=C)c2)c1 | 14 | 36* | 4 | -3 | -9 | 11
Brc1cc2c(cc1COc1ccc(-c3nn[nH]n3)cc1)OCO2 | 1 | -7 | . | 0 | -1 | .
C=C(C)C(=O)OCC(O)COc1ccc(C(C)(C)c2ccc(OCC(O)COC(=O)C(=C)C)cc2)cc1 (stereo unspecified) | 6 | 32* | 2 | -9 | -3 | 14
Cc1c(C(=O)Nc2ccc(-n3cnnn3)cc2)oc2ccccc12 | 24 | 26* | . | -1 | -3 | 47*
COc1ccc(CCN2C(=O)NC(NC(=O)CC(C)C)(C(F)(F)F)C2=O)cc1OC (stereo unspecified) | -14 | 28* | . | -11 | -2 | -3
COc1ccc2c3c(n(C)c2c1)[C@@H](CO)N(Cc1nccs1)CC31CN(C(=O)CC2CC2)C1 | . | . | 1 | . | . | .
CCCP(=O)(CC(=O)N(CC)CC)c1ccccc1 (stereo unspecified) | -4 | 5 | . | 3 | -1 | .
COC(=O)C1=C(C)N(Cc2cccc(C(F)(F)F)c2)C(=NCc2ccc(C(F)(F)F)cc2)NC1c1cccc(F)c1 (stereo unspecified) | 3 | 29* | 9 | -14 | 3 | 6
O=C1c2ccccc2C(=O)c2cc(N3CCCCC3)ccc21 | -9 | -9 | 1 | -6 | 0 | .
COCCn1c(-c2ccc(OC)cc2)nc2ccccc21 | -13 | -6 | . | 7 | -3 | .
COc1ccc(NC(=O)c2cc(-c3cc(Cl)ccc3OC)n[nH]2)cc1OC | 11 | 28* | -1 | 6 | -1 | 22
SMILES | ASAP1 inh | ARFGAP1 inhibitor | Casp6 inh | TDP2 inh | LEDGF integ inh | ARFGAP1 confirm
Cc1[nH]c2ccccc2c1CC(=O)Nc1ccc(Nc2cccnc2)c(-c2cc(F)cc(F)c2)c1 | 7 | 26* | 0 | -11 | 0 | 18
CCOc1ccc(CC2S/C(=N/c3ccccn3)NC2=O)cc1 (stereo unspecified) | 3 | -11 | . | 2 | 1 | .
O=c1[nH][nH]cc1C=Nc1ccc(Cl)cc1 | -3 | 36* | 0 | 4 | 2 | -6
O=C(COc1ccc(Cl)cc1Cl)NCCSc1ccc(Cl)cc1 | 4 | 29* | . | 0 | 2 | -2
O=C1NC(=O)/C(=C\c2ccc(OCc3cccc([N+](=O)[O-])c3)cc2)N1 | 22 | 49* | -1 | 8 | 0 | 86*
COc1ccc(Cc2c(-c3ccco3)nc3ccc(Br)cn23)c(C)c1 | 7 | 2 | 7 | -3 | 5 | .
CCC/C(=N/NC(=O)c1ccccc1Cl)c1ccccc1 | 4 | -9 | 0 | 13 | 5 | .
COC(=O)C1=C(C)N(Cc2cccc(C(F)(F)F)c2)C(=NCc2ccc(C(F)(F)F)cc2)NC1c1ccc(C(F)(F)F)cc1 (stereo unspecified) | 19 | 32* | -6 | -5 | 1 | 16
COc1cccc(S(=O)(=O)N(C)C[C@@H]2Oc3ncc(C#CCN(C)C)cc3C(=O)N([C@H](C)CO)C[C@H]2C)c1 | -9 | 10 | -12 | -4 | -1 | .
O=c1cc(CSc2nnc(NC3CCCCC3)s2)nc2sccn12 | -4 | 2 | 6 | -6 | -8 | .
Cc1[nH]c2ccccc2c1CC(=O)Nc1ccc(Nc2ccccc2)cc1 | 9 | 29* | -2 | 6 | -3 | 25*
Cn1c(C(=O)NCC2CCCO2)cc2c(=O)[nH]c3ccccc3c21 (stereo unspecified) | 15 | 25* | . | 7 | 1 | -3
CC(=O)c1cccc(NC(=O)c2cccc3c(-c4cnn(C)c4)coc23)c1 | 7 | 28* | 0 | 3 | 2 | 25*
COc1ccc(CCNc2c([N+](=O)[O-])ncn2C)cc1OC | 0 | 0 | 1 | -2 | -5 | .
COc1ccc(C(=O)Nc2cccnc2Cl)cc1OC | -2 | -9 | -2 | 11 | -2 | .
COc1ccc(NC(=O)c2c3c(nc4ccccc24)CCN(Cc2ccccc2)C3)c(OC)c1 | 8 | 25* | 0 | 1 | 5 | 6
S=C(NCc1ccncc1)Nc1cc(Cl)cc(Cl)c1 | 10 | 25* | 1 | -5 | 1 | 5
CS(=O)(=O)N(CC(=O)N1CCN(c2ccccc2F)CC1)c1ccc2c(c1)OCCO2 | -6 | 34* | . | -4 | -1 | -4
CCCCC[C@H](O)/C=C/[C@@H]1[C@@H](C/C=C\CCCC(=O)O)[C@@H](O)C[C@H]1O | -3 | 1 | -1 | 5 | 2 | .
CC(C)NC(=O)N1[C@@H](CO)[C@@H](c2ccccc2)C12CN(C(=O)Cc1cccnc1)C2 | . | . | -1 | . | . | .
O=C(Nc1ccc(Cl)cn1)c1ccc(Oc2ccccc2)cc1 | 8 | -3 | -1 | -7 | -2 | .
